# Test results published in ChEMBL document CHEMBL5036376, “C20-nor-Abietane and Three Abietane Diterpenoids from Plectranthus mutabilis Leaves as P-Glycoprotein Modulators” (ACS Med Chem Lett, 2022).
# pIC50: −log10 of the molar value.
# Key:
# [1] = target: T1, ATP-dependent translocase ABCB1 (Homo sapiens, UniProt P08183); assay: Stimulation of P-gp in human multidrug resistant NCI-H460/R cells assessed as fluorescence activity ratio at 0.05 uM […] by Rho123 accumulation assay relative to control; conditions: nci-h460, 1.2 h
# T1 sequence (P08183 whole entry): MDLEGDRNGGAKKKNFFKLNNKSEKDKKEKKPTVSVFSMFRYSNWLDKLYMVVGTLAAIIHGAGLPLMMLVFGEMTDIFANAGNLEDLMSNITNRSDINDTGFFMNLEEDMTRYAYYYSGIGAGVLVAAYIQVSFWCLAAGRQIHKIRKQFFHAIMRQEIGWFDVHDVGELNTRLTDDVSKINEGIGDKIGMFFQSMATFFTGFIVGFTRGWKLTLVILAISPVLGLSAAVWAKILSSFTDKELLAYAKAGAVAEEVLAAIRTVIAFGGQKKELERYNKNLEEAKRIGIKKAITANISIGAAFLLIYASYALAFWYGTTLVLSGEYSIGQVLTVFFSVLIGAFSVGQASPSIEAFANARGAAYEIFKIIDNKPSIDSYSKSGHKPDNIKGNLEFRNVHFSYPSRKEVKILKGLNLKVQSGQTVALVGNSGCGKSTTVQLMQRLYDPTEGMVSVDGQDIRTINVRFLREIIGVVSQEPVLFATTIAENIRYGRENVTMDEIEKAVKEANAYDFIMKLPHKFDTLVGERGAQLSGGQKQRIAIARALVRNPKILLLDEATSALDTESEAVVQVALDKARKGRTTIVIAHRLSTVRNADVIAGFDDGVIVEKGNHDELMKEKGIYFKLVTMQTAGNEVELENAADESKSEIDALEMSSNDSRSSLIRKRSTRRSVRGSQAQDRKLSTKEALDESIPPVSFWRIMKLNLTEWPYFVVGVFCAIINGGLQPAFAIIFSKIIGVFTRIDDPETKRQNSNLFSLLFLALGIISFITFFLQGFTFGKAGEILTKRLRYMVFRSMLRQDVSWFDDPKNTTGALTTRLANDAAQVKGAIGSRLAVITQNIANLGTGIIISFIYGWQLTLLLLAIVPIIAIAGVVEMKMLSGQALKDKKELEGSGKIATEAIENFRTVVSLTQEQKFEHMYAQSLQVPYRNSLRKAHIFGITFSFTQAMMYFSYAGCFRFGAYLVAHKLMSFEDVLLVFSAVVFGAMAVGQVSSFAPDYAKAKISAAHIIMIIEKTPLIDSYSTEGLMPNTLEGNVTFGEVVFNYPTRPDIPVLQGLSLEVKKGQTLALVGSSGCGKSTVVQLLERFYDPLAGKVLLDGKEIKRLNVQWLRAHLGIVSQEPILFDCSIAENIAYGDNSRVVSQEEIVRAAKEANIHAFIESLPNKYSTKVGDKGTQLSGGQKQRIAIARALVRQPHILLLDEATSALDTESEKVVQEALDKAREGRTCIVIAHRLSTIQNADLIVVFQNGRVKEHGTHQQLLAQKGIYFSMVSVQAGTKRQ
# [2] = target: T1, ATP-dependent translocase ABCB1; assay: Stimulation of P-gp in human multidrug resistant NCI-H460/R cells assessed as fluorescence activity ratio at 50 uM for 30 mins by Rho123 accumulation assay relative to control; conditions: nci-h460, 0.5 h
# Outline: (§1)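 Rho123 and test agent given together to NCI-H460/R cells for 30 min, then mean fluorescence intensity (MFI) read. FAR = MFI of treated MDR cells / MFI of untreated MDR cells. SI = (MFI of treated MDR cells × 100) / MFI of untreated sensitive NCI-H460 cells. Tariquidar was the P-gp inhibition control. Mean ± SE.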
# [3] = Selectivity index, ratio of mean fluorescence intensity for stimulation of P-gp in human multidrug resistant NCI-H460/R cells to mean fluorescence intensity for stimulation of P-gp in human NCI-H460 cells assessed as decrease in Rho123 accumulation at 50 uM for 30 mins; assay type: functional; conditions: 0.5 h; outline: as §1
# [4] = target: T1, ATP-dependent translocase ABCB1; assay: Stimulation of P-gp in human multidrug resistant NCI-H460/R cells assessed as decrease in Rho123 accumulation by measuring mean fluorescence intensity at 0.05 uM incubated for 72 hour followed by rhodamine 123 measured after 30 mins by flow cytometry; conditions: nci-h460, 72 h
# Outline: (§2)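 NCI-H460/R cells treated with the test agent for 72 h, then loaded with Rho123 for 30 min; intracellular mean fluorescence intensity (MFI) measured. References are untreated NCI-H460/R (MDR control) and parental NCI-H460 (sensitive control). FAR = MFI treated/MFI MDR control; SI = MFI treated × 100/MFI sensitive control; mean ± SE. Tariquidar is the P-gp inhibitor comparator.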
# [5] = Selectivity index, ratio of mean fluorescence intensity for stimulation of P-gp in human multidrug resistant NCI-H460/R cells to mean fluorescence intensity for stimulation of P-gp in human NCI-H460 cells assessed as decrease in Rho123 accumulation at 0.05 uM for […]; assay type: functional
# [6] = target: T1, ATP-dependent translocase ABCB1; assay: Stimulation of P-gp in human multi-drug resistant NCI-H460/R cells assessed as decrease in Rho123 accumulation by measuring mean fluorescence intensity at 50 uM incubated for 30 mins in presence of rhodamine 123 by flow cytometry; conditions: nci-h460, 0.5 h
# Outline: (§3)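 NCI-H460/R (P-gp-overexpressing NSCLC) cells exposed to the test agent together with Rho123 for 30 min; mean fluorescence intensity (MFI) read. Untreated NCI-H460/R serve as MDR control and parental NCI-H460 as sensitive control. FAR = MFI treated/MFI MDR control; SI = MFI treated × 100/MFI sensitive control; mean ± SE. Tariquidar is the P-gp inhibition positive control.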
# [7] = Selectivity index, ratio of mean fluorescence intensity for stimulation of P-gp in human multidrug resistant NCI-H460/R cells to mean fluorescence intensity for stimulation of P-gp in human NCI-H460 cells assessed as decrease in Rho123 accumulation at 10 uM for 72 mins; assay type: functional; conditions: 1.2 h
# [8] = Selectivity index, ratio of mean fluorescence intensity for stimulation of P-gp in human multidrug resistant NCI-H460/R cells to mean fluorescence intensity for stimulation of P-gp in human NCI-H460 cells assessed as decrease in Rho123 accumulation at 5 uM for 30 mins; assay type: functional; conditions: 0.5 h
# NCI-H460 [9] = assay: Anticancer activity against human multi-drug resistant NCI-H460/R cells assessed as reduction in cell viability measured after 72 hrs by MTT assay; assay type: functional, cell-based; conditions: NCI-H460, 72 h
# Outline: (§4)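 MTT read-out of metabolic activity (viability) in sensitive NSCLC NCI-H460, its P-gp-overexpressing MDR subline NCI-H460/R and normal embryonic lung fibroblasts MRC-5. Isolated diterpenes were tested at 2, 5, 10, 20 and 50 μM and acetone extract at 2, 5, 10, 20 and 50 μg/mL. IC50 was reported in μM for compounds and μg/mL for extract.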
# [10] = Selectivity index, ratio of mean fluorescence intensity for stimulation of P-gp in human multidrug resistant NCI-H460/R cells to mean fluorescence intensity for stimulation of P-gp in human NCI-H460 cells assessed as decrease in Rho123 accumulation at 5 uM for 72 mins; assay type: functional; conditions: 1.2 h
# [11] = target: T1, ATP-dependent translocase ABCB1; assay: Stimulation of P-gp in human multi drug resistant NCI-H460/R cells assessed as decrease in Rho123 accumulation by measuring mean fluorescence intensity at 10 uM incubated for 30 mins in presence of rhodamine 123by flow cytometry; conditions: nci-h460, 0.5 h; outline: as §3
# [12] = target: T1, ATP-dependent translocase ABCB1; assay: Stimulation of P-gp in human multidrug resistant NCI-H460/R cells assessed as fluorescence activity ratio at 10 uM for 30 mins by Rho123 accumulation assay relative to control; conditions: nci-h460, 0.5 h
# MRC5 = assay: Cytotoxicity against human MRC-5 cells assessed as reduction in cell viability measured after 72 hrs by MTT assay; assay type: cell-based; conditions: MRC5, 72 h; outline: as §4
# [13] = target: T1, ATP-dependent translocase ABCB1; assay: Stimulation of P-gp in human multidrug resistant NCI-H460/R cells assessed as fluorescence activity ratio at 5 uM for 72 mins by Rho123 accumulation assay relative to control; conditions: nci-h460, 1.2 h
# NCI-H460 [14] = assay: Anticancer activity against human NCI-H460 cells assessed as reduction in cell viability measured after 72 hrs by MTT assay; assay type: functional, cell-based; conditions: NCI-H460, 72 h; outline: as §4
# [15] = target: T1, ATP-dependent translocase ABCB1; assay: Stimulation of P-gp in human multi-drug resistant NCI-H460/R cells assessed as decrease in Rho123 accumulation by measuring mean fluorescence intensity at 5 uM incubated for 30 mins in presence of rhodamine 123 by flow cytometry; conditions: nci-h460, 0.5 h; outline: as §3
# [16] = target: T1, ATP-dependent translocase ABCB1; assay: Stimulation of P-gp in human multidrug resistant NCI-H460/R cells assessed as decrease in Rho123 accumulation by measuring mean fluorescence intensity at 5 uM incubated for 72 hrs followed by rhodamine 123 measured after 30 mins by flow cytometry; conditions: nci-h460, 72.5 h; outline: as §2
# [17] = target: T1, ATP-dependent translocase ABCB1; assay: Stimulation of P-gp in human multidrug resistant NCI-H460/R cells assessed as decrease in Rho123 accumulation by measuring mean fluorescence intensity at 10 uM incubated for 72 hrs followed by rhodamine 123 measured after 30 mins by flow cytometry; conditions: nci-h460, 72.5 h; outline: as §2
# [18] = Selectivity index, ratio of mean fluorescence intensity for stimulation of P-gp in human multidrug resistant NCI-H460/R cells to mean fluorescence intensity for stimulation of P-gp in human NCI-H460 cells assessed as decrease in Rho123 accumulation at 10 uM for 30 mins; assay type: functional; conditions: 0.5 h
# [19] = target: T1, ATP-dependent translocase ABCB1; assay: Stimulation of P-gp in human multidrug resistant NCI-H460/R cells assessed as fluorescence activity ratio at 5 uM for 30 mins by Rho123 accumulation assay relative to control; conditions: nci-h460, 0.5 h
# [20] = target: T1, ATP-dependent translocase ABCB1; assay: Stimulation of P-gp in human multidrug resistant NCI-H460/R cells assessed as fluorescence activity ratio at 10 uM for 72 mins by Rho123 accumulation assay relative to control; conditions: nci-h460, 1.2 h
# [21] = Selectivity index, ratio of IC50 for cytotoxicity against human MRC-5 cells to of IC50 for anticancer activity against human NCI-H460 cells; assay type: toxicity, cell-based; conditions: for selectivity ratio: MRC-5 cells versus NCI-H460 cells, read-out: Ratio IC50
# Outline: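 Selectivity index is the MRC-5 IC50 divided by the NCI-H460 IC50. Both come from MTT viability assays over 2–50 μM (compounds) or 2–50 μg/mL (extract).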
SMILES,Selectivity Index [7],Selectivity Index [8],pIC50 (NCI-H460 [9]),Selectivity Index [10],Flu intensity [11],Ratio [12],pIC50 (MRC5),Ratio [13],pIC50 (NCI-H460 [14]),Flu intensity [15],Flu intensity [16],Flu intensity [17],Selectivity Index [18],Ratio [19],Ratio [20],selectivity ratio [21],also measured
COc1cc2c(cc1OC)CN(CCc1ccc(NC(=O)c3cc(OC)c(OC)cc3NC(=O)c3cnc4ccccc4c3)cc1)CC2 [TARIQUIDAR],,,,,,,,,,,,,,,,,Ratio [1]: 3.7; Ratio [2]: 3.7; Selectivity Index [3]: 121.16; Flu intensity [4]: 3004; Selectivity Index [5]: 121.16; Flu intensity [6]: 3004
CC(C)c1c(O)c(O)c2c(c1O)C(=O)C(O)=C1C(C)(C)CCC[C@@]12C,4.43,58.52,4.84,7,253,0.49,4.45,0.21,4.85,1258.8,173.5,109.7,11.76,2.45,0.14,2.5,
CC(C)C1=C(O)C(=O)[C@@]23O[C@@]2(C(=O)C(O)=C2C(C)(C)CCC[C@@]23C)C1=O,11.16,33.08,4.76,11.68,666.1,1.3,4.40,0.36,4.69,711.6,289.7,276.6,30.97,1.39,0.34,2,
COc1cccc2c1C(=O)c1c(O)c3c(c(O)c1C2=O)C[C@@](O)(C(=O)CO)C[C@@H]3O[C@H]1C[C@H](N)[C@H](O)[C@H](C)O1 [DOXORUBICIN],,,5.79,,,,,,,,,,,,,,
CC(C)c1cc2c(c(O)c1O)[C@@]1(O)CCCC(C)(C)[C@@H]1C(=O)C2=O,10.26,27.68,< 4.30,10.72,573,1.12,< 4.30,0.33,< 4.30,595.3,265.9,254.5,26.64,1.16,0.31,,Ratio IC50 [21]: Not Active
CC(C)C1=C(O)C(=O)C2=C(C(=O)C(O)=C3C(C)(C)CCC[C@]23C)C1=O,9.76,31.13,4.69,11.18,991.3,1.93,4.36,0.34,4.64,669.6,277.3,242,46.09,1.3,0.3,2,
CC(=O)O[C@H]1C(=O)[C@@]2(C)[C@H]([C@H](OC(=O)c3ccccc3)[C@]3(O)C[C@H](OC(=O)[C@H](O)[C@@H](NC(=O)c4ccccc4)c4ccccc4)C(C)=C1C3(C)C)[C@]1(OC(C)=O)CO[C@@H]1C[C@@H]2O [PACLITAXEL],,,6.93,,,,6.28,,9.22,,,,,,,872,
